Laboratory results as given in ChEMBL document CHEMBL5653631, “A Potent and Selective ULK1 Inhibitor Suppresses Autophagy and Sensitizes Cancer Cells to Nutrient Stress” (iScience, 2018).

Legend:
[1] = biological target: Death-associated protein kinase 2 (Homo sapiens) (UniProt Q9UIK4); experiment: Inhibition of human recombinant DAPK2 at 500 nM in presence of ATP by radiometric assay relative to control
[2] = biological target: Casein kinase II subunit alpha (Homo sapiens) (UniProt P68400); experiment: Inhibition of human recombinant CK2a1 at 500 nM in presence of ATP by radiometric assay relative to control
[3] = biological target: Receptor-type tyrosine-protein kinase FLT3 (Homo sapiens) (UniProt P36888); experiment: Inhibition of human recombinant FLT3 at 500 nM in presence of ATP by radiometric assay relative to control
[4] = biological target: Eukaryotic translation initiation factor 2-alpha kinase 1 (Homo sapiens) (UniProt Q9BQI3); experiment: Inhibition of human recombinant HRI at 500 nM in presence of ATP by radiometric assay relative to control
[5] = biological target: T1, Eukaryotic translation initiation factor 2-alpha kinase 3 (Homo sapiens) (UniProt Q9NZJ5); experiment: Inhibition of human recombinant PEK at 15 nM related to control ULK1
T1 sequence (whole entry): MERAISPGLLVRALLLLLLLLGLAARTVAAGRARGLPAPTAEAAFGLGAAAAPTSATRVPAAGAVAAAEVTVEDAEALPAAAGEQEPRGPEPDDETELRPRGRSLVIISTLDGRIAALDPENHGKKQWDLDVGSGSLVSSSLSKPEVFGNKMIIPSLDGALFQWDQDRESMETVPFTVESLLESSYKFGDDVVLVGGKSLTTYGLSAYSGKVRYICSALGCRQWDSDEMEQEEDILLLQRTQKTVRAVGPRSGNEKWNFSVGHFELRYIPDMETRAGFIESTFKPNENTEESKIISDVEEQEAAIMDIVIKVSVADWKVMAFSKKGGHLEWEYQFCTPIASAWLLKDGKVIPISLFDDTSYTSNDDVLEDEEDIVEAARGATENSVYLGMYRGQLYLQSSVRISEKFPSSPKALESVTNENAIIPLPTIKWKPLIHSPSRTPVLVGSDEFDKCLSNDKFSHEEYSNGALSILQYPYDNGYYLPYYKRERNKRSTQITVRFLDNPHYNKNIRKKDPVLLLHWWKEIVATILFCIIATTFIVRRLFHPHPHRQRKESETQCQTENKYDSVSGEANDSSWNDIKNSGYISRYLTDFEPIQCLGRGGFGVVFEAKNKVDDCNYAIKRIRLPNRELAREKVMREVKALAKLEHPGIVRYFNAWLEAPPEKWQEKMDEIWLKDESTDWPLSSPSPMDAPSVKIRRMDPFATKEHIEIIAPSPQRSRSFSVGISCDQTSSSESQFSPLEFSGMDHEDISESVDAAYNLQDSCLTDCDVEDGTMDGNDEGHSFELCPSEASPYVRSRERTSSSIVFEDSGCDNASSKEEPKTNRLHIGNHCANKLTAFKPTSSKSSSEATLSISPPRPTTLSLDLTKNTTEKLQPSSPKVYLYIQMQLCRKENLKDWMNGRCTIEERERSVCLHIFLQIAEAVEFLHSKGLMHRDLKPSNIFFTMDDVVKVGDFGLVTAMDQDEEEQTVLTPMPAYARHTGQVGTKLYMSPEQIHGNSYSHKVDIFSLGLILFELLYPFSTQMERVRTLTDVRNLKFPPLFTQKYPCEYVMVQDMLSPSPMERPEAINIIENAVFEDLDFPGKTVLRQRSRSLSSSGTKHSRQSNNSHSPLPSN

[6] = biological target: Serine/threonine-protein kinase PLK3 (Homo sapiens) (UniProt Q9H4B4); experiment: Inhibition of human recombinant PLK3 at 15 nM related to control ULK1
[7] = biological target: Bone morphogenetic protein receptor type-1B (Homo sapiens) (UniProt O00238); experiment: Inhibition of human recombinant BMPR1B at 15 nM in presence of ATP by radiometric assay relative to control
Procedure, shortened: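 Part of a radiometric in vitro activity panel of 327 recombinant human kinases. Each kinase was tested in duplicate at one inhibitor concentration. Activity remaining was expressed as a percentage of the vehicle control, and percent inhibition was taken as 100 minus that value.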

[8] = biological target: Serine/threonine-protein kinase PAK 3 (Homo sapiens) (UniProt O75914); experiment: Inhibition of human recombinant PAK3 at 40 nM related to control ULK1
[9] = biological target: Serine/threonine-protein kinase SBK1 (Homo sapiens) (UniProt Q52WX2); experiment: Inhibition of human recombinant SBK1 at 40 nM related to control ULK1
[10] = biological target: Protein-tyrosine kinase 2-beta (Homo sapiens) (UniProt Q14289); experiment: Inhibition of human recombinant PYK2 at 40 nM in presence of ATP by radiometric assay relative to control
[11] = biological target: T2, Serine/threonine-protein kinase BRSK1 (Homo sapiens) (UniProt Q8TDC3); experiment: Inhibition of human recombinant BRSK1 at 40 nM in presence of ATP by radiometric assay relative to control
T2 sequence (whole entry): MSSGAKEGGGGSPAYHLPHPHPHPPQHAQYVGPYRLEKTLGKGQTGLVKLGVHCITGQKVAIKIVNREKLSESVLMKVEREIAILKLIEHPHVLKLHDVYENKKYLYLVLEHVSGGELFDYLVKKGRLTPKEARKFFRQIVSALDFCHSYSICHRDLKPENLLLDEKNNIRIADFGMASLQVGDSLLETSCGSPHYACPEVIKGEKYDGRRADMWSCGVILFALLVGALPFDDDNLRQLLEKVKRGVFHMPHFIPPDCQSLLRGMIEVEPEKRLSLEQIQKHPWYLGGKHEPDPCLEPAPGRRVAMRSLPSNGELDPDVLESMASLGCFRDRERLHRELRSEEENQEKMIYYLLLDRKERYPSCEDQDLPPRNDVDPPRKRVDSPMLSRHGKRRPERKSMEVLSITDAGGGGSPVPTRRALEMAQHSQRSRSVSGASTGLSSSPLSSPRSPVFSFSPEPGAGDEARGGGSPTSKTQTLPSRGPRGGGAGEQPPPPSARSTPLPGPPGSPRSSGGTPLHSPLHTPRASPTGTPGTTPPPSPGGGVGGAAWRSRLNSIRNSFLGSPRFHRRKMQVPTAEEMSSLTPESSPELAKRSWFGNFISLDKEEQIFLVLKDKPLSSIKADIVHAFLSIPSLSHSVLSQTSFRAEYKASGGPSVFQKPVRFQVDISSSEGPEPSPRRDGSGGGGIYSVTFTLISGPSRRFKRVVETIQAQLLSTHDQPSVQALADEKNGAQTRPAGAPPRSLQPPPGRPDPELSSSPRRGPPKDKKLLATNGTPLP
Procedure, shortened: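 Recombinant human kinase panel (327 kinases) run as radiometric activity assays, each kinase in duplicate at one compound concentration. Activity remaining expressed relative to vehicle control; percent inhibition taken as 100% minus % activity remaining.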

Chain of Bone morphogenetic protein receptor type-1B (Homo sapiens) (O00238 whole entry): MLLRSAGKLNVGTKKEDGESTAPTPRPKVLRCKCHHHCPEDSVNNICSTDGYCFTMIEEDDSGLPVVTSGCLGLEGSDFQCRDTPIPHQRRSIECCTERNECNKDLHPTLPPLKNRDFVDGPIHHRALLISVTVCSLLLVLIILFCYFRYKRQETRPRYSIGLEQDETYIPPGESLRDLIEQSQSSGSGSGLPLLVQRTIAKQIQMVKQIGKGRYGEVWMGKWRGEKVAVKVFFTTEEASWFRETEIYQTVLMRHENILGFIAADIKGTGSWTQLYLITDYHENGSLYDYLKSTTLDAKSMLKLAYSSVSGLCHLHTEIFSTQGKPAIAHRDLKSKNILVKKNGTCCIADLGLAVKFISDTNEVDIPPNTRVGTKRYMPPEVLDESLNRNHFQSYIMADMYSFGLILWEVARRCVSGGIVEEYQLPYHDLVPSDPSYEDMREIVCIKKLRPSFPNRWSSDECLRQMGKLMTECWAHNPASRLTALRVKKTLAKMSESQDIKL
Chain of Eukaryotic translation initiation factor 2-alpha kinase 1 (Homo sapiens) (Q9BQI3 whole entry): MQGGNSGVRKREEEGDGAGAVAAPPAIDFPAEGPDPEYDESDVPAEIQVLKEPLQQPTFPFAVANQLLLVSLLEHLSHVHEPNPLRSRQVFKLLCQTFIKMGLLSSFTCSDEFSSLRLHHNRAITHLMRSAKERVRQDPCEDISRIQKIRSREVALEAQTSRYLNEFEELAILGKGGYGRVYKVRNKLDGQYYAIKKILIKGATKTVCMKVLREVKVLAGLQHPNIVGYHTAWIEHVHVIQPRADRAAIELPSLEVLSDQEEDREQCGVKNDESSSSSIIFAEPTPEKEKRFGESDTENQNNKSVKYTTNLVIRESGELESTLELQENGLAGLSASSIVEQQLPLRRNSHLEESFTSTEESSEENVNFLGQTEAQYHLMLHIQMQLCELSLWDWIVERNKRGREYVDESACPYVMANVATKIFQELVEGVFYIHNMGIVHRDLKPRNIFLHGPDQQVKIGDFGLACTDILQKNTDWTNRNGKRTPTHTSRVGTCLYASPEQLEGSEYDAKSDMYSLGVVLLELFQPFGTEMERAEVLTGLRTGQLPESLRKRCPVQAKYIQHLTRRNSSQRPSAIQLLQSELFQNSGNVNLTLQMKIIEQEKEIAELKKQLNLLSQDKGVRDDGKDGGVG
Chain of Receptor-type tyrosine-protein kinase FLT3 (Homo sapiens) (P36888 whole entry): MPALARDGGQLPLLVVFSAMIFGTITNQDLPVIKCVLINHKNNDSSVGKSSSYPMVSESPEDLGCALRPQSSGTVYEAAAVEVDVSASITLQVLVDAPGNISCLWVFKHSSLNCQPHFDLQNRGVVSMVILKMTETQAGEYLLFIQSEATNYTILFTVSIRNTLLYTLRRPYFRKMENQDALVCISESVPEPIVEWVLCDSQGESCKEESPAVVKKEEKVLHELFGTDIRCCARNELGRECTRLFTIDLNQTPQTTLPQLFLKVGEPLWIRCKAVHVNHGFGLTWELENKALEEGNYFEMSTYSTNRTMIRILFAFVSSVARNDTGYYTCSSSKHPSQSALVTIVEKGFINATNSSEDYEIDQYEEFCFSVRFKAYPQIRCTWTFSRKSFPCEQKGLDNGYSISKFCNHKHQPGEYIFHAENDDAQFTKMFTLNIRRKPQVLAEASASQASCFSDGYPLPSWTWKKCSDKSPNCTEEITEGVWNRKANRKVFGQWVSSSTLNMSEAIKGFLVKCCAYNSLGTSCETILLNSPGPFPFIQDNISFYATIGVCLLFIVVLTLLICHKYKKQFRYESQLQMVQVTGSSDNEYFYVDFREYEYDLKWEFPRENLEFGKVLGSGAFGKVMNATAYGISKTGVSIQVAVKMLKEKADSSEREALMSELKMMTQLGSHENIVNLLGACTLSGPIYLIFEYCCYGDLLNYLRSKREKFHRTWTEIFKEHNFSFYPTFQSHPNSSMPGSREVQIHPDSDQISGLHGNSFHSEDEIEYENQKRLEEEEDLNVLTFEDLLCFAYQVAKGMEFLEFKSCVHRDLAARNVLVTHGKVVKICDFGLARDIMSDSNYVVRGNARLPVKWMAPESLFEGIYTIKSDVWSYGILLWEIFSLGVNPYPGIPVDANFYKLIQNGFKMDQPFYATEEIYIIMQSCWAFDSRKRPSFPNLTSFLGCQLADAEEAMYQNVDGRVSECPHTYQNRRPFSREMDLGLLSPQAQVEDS
Chain of Protein-tyrosine kinase 2-beta (Homo sapiens) (Q14289 whole entry, looked up): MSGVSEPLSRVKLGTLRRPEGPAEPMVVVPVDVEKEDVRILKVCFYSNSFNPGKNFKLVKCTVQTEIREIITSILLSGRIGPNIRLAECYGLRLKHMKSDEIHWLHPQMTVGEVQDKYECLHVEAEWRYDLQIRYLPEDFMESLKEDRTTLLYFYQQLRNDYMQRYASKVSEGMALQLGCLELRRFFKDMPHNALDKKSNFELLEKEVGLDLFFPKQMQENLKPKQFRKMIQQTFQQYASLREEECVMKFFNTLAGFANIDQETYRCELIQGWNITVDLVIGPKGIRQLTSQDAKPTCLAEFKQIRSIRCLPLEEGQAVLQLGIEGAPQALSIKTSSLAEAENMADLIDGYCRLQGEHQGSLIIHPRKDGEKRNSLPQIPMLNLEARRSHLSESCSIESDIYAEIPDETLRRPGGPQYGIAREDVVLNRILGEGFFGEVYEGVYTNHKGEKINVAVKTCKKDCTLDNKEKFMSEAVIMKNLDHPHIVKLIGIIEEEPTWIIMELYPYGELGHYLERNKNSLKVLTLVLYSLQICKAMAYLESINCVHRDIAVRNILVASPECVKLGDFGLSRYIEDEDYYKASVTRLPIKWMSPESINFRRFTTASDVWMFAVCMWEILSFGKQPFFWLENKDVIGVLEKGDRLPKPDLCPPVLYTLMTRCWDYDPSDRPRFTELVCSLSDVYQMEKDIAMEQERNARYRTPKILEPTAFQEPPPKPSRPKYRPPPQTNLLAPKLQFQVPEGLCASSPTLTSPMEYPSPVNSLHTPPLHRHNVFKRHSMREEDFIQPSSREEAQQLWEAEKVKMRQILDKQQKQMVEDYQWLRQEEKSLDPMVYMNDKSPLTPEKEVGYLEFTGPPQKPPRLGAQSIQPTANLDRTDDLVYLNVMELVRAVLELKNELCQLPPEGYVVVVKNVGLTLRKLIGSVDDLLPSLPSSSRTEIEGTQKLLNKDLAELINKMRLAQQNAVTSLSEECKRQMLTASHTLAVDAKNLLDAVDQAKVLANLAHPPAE
Chain of Death-associated protein kinase 2 (Homo sapiens) (Q9UIK4 whole entry, looked up): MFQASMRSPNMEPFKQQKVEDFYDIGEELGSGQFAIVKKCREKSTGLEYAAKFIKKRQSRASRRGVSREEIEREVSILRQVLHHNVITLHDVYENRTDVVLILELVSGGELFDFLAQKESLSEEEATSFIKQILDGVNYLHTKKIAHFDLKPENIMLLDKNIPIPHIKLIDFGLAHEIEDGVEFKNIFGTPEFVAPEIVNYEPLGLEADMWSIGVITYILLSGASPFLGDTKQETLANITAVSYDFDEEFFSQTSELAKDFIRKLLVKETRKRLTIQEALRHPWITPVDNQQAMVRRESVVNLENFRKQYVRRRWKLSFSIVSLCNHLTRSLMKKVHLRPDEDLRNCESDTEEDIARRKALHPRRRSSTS
Chain of Serine/threonine-protein kinase PAK 3 (Homo sapiens) (O75914 whole entry, looked up): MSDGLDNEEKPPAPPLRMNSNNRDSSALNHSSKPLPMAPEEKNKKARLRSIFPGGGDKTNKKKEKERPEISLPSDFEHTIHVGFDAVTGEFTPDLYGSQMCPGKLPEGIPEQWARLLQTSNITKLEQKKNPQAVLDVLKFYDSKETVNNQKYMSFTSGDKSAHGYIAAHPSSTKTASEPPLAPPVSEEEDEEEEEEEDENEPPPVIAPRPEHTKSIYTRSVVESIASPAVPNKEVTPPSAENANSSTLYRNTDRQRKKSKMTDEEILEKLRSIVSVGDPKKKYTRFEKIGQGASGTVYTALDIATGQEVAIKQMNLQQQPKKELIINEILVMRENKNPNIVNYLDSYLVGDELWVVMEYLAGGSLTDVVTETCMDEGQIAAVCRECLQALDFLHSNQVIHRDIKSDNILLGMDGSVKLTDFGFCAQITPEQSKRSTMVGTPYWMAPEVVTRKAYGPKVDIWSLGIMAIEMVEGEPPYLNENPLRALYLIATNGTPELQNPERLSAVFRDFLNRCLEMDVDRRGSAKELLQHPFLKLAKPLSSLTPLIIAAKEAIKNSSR
Chain of Serine/threonine-protein kinase PLK3 (Homo sapiens) (Q9H4B4 whole entry, looked up): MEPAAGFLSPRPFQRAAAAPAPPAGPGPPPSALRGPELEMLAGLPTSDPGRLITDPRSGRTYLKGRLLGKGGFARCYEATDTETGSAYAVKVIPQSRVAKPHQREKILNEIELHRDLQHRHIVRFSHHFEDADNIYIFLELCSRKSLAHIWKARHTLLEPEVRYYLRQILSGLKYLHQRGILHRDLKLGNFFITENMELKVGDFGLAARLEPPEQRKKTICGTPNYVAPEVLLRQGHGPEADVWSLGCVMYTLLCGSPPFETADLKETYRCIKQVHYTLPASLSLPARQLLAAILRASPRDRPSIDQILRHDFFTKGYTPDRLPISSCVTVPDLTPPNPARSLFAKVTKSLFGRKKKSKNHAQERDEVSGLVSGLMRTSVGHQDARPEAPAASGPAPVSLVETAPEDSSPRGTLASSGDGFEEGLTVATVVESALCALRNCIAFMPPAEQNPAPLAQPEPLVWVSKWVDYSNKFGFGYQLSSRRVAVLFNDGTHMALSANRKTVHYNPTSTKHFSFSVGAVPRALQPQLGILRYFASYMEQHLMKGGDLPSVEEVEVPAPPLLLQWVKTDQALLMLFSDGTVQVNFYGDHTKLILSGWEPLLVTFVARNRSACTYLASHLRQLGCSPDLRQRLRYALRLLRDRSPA

CNC(=O)c1ccccc1Oc1nc(Nc2cc(OC)c(OC)c(OC)c2)ncc1Br
inhibition [1]: 0% | inhibition [2]: 14% | inhibition [3]: 57% | inhibition [4]: 0%

CC(C)[C@H](NC(=O)c1cc(-c2cnn3cc(-c4ccc(OCCN5CCCCC5)cc4)cnc23)cs1)C(F)(F)F
fold change (FC) [5]: 0 | fold change (FC) [6]: 0.03 | inhibition [7]: 24%

O=C(N[C@@H](C1CC1)C(F)(F)F)c1cc(-c2cnn3cc(-c4ccc(F)cc4)cnc23)cs1
fold change (FC) [8]: 0 | fold change (FC) [9]: 0 | inhibition [10]: 3% | inhibition [11]: 2%
